According to ChEMBL document CHEMBL1136404, “Synthesis and biological evaluation of new UDP-GalNAc analogues for the study of polypeptide-alpha-GalNAc-transferases” (Bioorg Med Chem Lett, 2003):

Legend:
[1] = Inhibitory activity against GalNAc transferase 1 at a concentration of 1000 uM
Outline: (§1)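 Bovine ppGalNAc-T1 (EC 2.4.1.41), secreted 6His-tagged protein from baculovirus-infected insect cells, Ni-NTA purified (0.5 U/mg). Stopped with ice-cold water; glycopeptide recovered on C18 cartridge, eluted with methanol, scintillation counted. Inhibition reported as relative %.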

[2] = Inhibitory activity against GalNAc transferase 1 at a concentration of 20 uM; outline: as §1
[3] = Inhibitory activity against GalNAc transferase 1 at a concentration of 200 uM; outline: as §1

## COCC1OC(OP(=O)(O)OP(=O)(O)OC[C@H]2OC(n3ccc(=O)[nH]c3=O)[C@H](O)[C@@H]2O)C(NC(C)=O)C(O)C1O (some centres not stated)
[1]
  inhibition: 76%
[2]
  inhibition: 0%
[3]
  inhibition: 17%

## CC(=O)N[C@@H]1[C@H](OP(=O)(O)OP(=O)(O)OC[C@H]2O[C@@H](n3ccc(=O)[nH]c3=O)[C@H](O)[C@@H]2O)O[C@@H](CO)[C@H](O)[C@H]1O
[1]
  inhibition: 79%
[2]
  inhibition: 0%
[3]
  inhibition: 39%

## COC1C(O)C(CO)OC(OP(=O)(O)OP(=O)(O)OC[C@H]2OC(n3ccc(=O)[nH]c3=O)[C@H](O)[C@@H]2O)C1NC(C)=O (some centres not stated)
[1]
  inhibition: 74%
[2]
  inhibition: 0%
[3]
  inhibition: 30%

## COC1C(CO)OC(OP(=O)(O)OP(=O)(O)OC[C@H]2OC(n3ccc(=O)[nH]c3=O)[C@H](O)[C@@H]2O)C(NC(C)=O)C1O (some centres not stated)
[1]
  inhibition: 72%
[2]
  inhibition: 0%
[3]
  inhibition: 7%
